Source: PubChem (several laboratories)
HSF1 inh: HSF1 inhibition. activity change, negative = inhibition, % at 7.5 µM (by protocol). NIH3T3-HGL HSE-luciferase, MG132-induced, luminescence 8 h; hits give low values. 0.77% of 300,000 active;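 active means more than half of replicate wells show activity change below -50%, luminescence cut by over half; inconclusive means some wells, but at most half, below -50%; inactive means no replicate well below -50%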;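 further: luciferase reports HSF-1 transcriptional activity via heat shock element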
ALR H2O2 inh: human ALR oxidase inhibition via reduced H2O2; P55789; 3.8% of 290,000 active; AID 485317; purified ALR, DTT oxidation, H2O2 HRP-luminol luminescence; inhibition, % (concentration not given with the values);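 active means mean replicate inhibition above about 79%, with every replicate also reaching it, limit read from the data; inconclusive means only one of the two criteria met; inactive means mean below limit and not every replicate reaching it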
Target sequence (P55789 whole entry, looked up): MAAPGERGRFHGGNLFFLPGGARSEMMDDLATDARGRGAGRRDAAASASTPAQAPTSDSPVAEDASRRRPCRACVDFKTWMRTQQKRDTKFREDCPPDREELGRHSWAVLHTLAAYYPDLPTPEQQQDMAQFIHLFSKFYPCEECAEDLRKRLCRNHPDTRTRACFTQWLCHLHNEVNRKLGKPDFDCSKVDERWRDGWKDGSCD
HSF1 activator: increases HSF-1 driven luciferase reporter signal; 1.7% of 300,000 active; AID 504408; activation, % at 9 µM; NIH3T3-HGL HSF-1 luciferase reporter, MG132, 8 h; 100% = twice DMSO control signal;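 active means mean replicate activation of at least 50% with a set share of replicates each reaching 50%; inconclusive means only one of those two conditions met; inactive means mean below 50% and too few replicates reaching it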
AI-2 QS modul: modulates the Vibrio harveyi AI-2 quorum sensing system; AID 2094; activity change, % at 7.5 µM; 0.4% of 300,000 active; Vibrio harveyi JMH597 AI-2 luminescence/OD600 ratio, 9 h; hits give low values; strain lacks LuxN and CqsS sensors; 0 = neutral-control median; in the data active means activity change below about -75%, passing the limit was not always enough; inconclusive means no clear call, values can overlap the other calls;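 further: luminescence divided by OD600 gain over 9 h not by final OD600 alone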
PHOSPHO1 block: inhibitors of human PHOSPHO1 phosphatase | inhibition, % at 13.3 µM | 1.1% of 290,000 active | recombinant PHOSPHO1, absorbance phosphatase assay | AID 1565 | Q8TCT1; in the data active means inhibition above about 60%
Target sequence (Q8TCT1 whole entry, looked up): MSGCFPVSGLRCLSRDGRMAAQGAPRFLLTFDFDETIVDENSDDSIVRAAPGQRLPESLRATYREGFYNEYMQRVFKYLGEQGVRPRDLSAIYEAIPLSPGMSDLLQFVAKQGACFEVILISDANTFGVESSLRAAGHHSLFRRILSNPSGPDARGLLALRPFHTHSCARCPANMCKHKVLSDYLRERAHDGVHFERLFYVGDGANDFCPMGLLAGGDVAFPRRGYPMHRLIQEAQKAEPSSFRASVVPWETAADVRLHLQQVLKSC
HCV core dimer: HCV core protein dimerization inhibition. TR-FRET GST/Flag-core106 dimerization, 1536-well. inhibition, % at 5 µM. 0.33% of 300,000 active;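 active means inhibition above the mean of all tested compounds plus 3 SD, set per screening campaign, cut at about 45% in these data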
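System: GST-tagged and Flag-tagged HCV core protein residues 1-106 / Input: core106 proteins, GST 13.5 nM and Flag 17 nM / Buffer or medium: KF-containing HEPES buffer, pH 7.45, DTT, CHAPS, BSA / Probe or stimulus: Eu-anti-GST and XL665-anti-Flag labelled anti-tag antibodies / Schedule: 4 h, 22.5 °C incubation / Technique: TR-FRET 671 and 617 nm emission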
Of the large screens only hits and unclear results are named; the others gave an inactive call. Compounds with a hit are over-represented: about 6.8% of the library has one in this group of screens.

CC1CCCC(C)N1C(=O)CSc1nnc(C2CCCCC2)o1 (configuration not stated)	none
Cc1ccc(CN2CCN(/N=C/c3ccccc3)CC2)cc1	none
Cc1c(C)c2c(OCC(=O)N[C@@H](CC(C)C)C(=O)O)cc3c(c2oc1=O)CCC(C)(C)O3	none (no result: HCV core dimer)
Cn1c(=O)c2c(-c3ccccc3)n(-n3cnnc3)cc2n(C)c1=O	ALR H2O2 inh 96
CCN1C(=O)N(C(C)=O)C2C1N(C(C)=O)C(=O)N2C(C)=O (configuration not stated)	none
COc1cc(OC)cc(C(=O)NCC(=O)OCc2cc(=O)oc3cc(OC)ccc23)c1	none
Nc1ccc2c(c1)C(=O)C(=O)c1ccccc1-2	HSF1 inh -95, AI-2 QS modul inconclusive, PHOSPHO1 block 62
O=C(CNS(=O)(=O)c1cccs1)NCCc1ccc(Cl)cc1	none
c1ccc(CCNc2nc(-c3cccnc3)cs2)cc1	none
COc1ccc(C(=O)CCN2CCc3cc(OC)c(OC)cc3C2)cc1	ALR H2O2 inh 98
COCCCn1c(=NC(=O)c2ccncc2)c(C#N)cc2c(=O)n3cccc(C)c3nc21	none
COc1ccc(-c2n[nH]c(=S)n2-c2ccc3c(c2)OCCO3)cc1OC	none
c1ccc(CCn2nnnc2C(c2cccnc2)N2CCN(c3ccccc3)CC2)cc1 (configuration not stated)	none
O=C(C1CC1)N1CCN=C1SCc1ccc(F)cc1	ALR H2O2 inh 99.7
CC(=O)c1cccc(CN2CCN(Cc3ccc(F)cc3)C(CCO)C2)c1 (configuration not stated)	PHOSPHO1 block 60
COc1ccc(OC)c(CNc2nc3ccccc3n2CCN2CCCCC2)c1	none
Cc1ccc(-n2nc3c(c2NC(=O)CC(C)C)CS(=O)(=O)C3)c(C)c1	none
COc1ccccc1OCCC(=O)OCC(=O)Nc1ccc2c(c1)OCO2	none (no result: HSF1 inh, HSF1 activator, AI-2 QS modul, PHOSPHO1 block, HCV core dimer)
O=C(CSc1nc(-c2ccccc2)c(-c2ccccc2)[nH]1)NCCN1C(=O)CSC1=O	ALR H2O2 inh 99
Cc1cccc(-n2c(C)cc(C=C3C(=O)c4ccccc4C3=O)c2C)c1	PHOSPHO1 block 98.7 (no result: HSF1 inh, HSF1 activator)
COc1ccc(-c2cc(=O)c3c(O)c(OC)c(O)cc3o2)cc1	none
CCn1cc(/C=C/C(=O)c2ccc(O)cc2)c(C)n1	PHOSPHO1 block 60
Cc1ccc(C)c(NC(=O)CCc2nnc3ccc(NCc4ccco4)nn23)c1	HSF1 inh -66
CC(=O)Nc1ccc(SCc2csc(C)n2)cc1	ALR H2O2 inh 99
S=c1[nH]nc(-c2ccccc2)n1/N=C/C=C/c1ccco1	ALR H2O2 inh 97
O=C(Cc1cnn(-c2ccccc2)c1)c1ccc(O)c(O)c1O	ALR H2O2 inh 100, HSF1 activator inconclusive
CCOc1ccc(OCC)c(NC(=O)C2CCN(c3cnccn3)CC2)c1	none
CC(Oc1ccccc1)C(=O)N1CCN=C1SCc1ccccc1 (configuration not stated)	none
Cc1ccccc1C(=O)NCC(=O)NNC(=O)CCN1CCN(c2ccccc2)CC1	none
Cc1sc(-n2c(C)ccc2C)c(C#N)c1C	PHOSPHO1 block 95 (no result: HSF1 inh, HSF1 activator)
O=C(COc1ccc(Br)cc1Br)NC(=O)NC1CCCC1	none
O=C(Nc1ccc2c(c1)OCO2)C1CCCN(c2nc3ccccc3s2)C1 (configuration not stated)	HSF1 activator 77
CCN(CC)S(=O)(=O)c1ccc(NC(=O)COC(=O)CCc2cc(OC)c(OC)c(OC)c2)cc1	none
COc1ccc(NC(=O)CSc2nccn2Cc2ccco2)c(OC)c1	none
Cc1ccc(C(=O)O)cc1-n1c(=O)n(Cc2ccccc2)c(=O)c2[nH]cnc21	none
COc1ccc(Nc2nc(-c3ccc4c(c3)NC(=O)CO4)cs2)cc1	none
COc1ccc(Br)cc1-c1nc(CCl)cs1	ALR H2O2 inh 95
O=C(Nc1ccccc1N1CCOCC1)c1cccc(F)c1	ALR H2O2 inh 96.3
O=S1(=O)c2ccccc2N=NN1Cc1cc(Cl)cc(Cl)c1	ALR H2O2 inh 99.0, HCV core dimer 46.0
COC(=O)c1ccc2c(c1)S(=O)(=O)NC(=NCc1ccco1)S2	PHOSPHO1 block 75
CCOC(=O)c1cc(-c2ccco2)nc2c1c(C)nn2-c1ccccc1	HCV core dimer 59
CCOc1ccc(Cl)cc1CNCCCSc1nc(C)cc(C)n1	none
Cc1ccc(C2(c3noc(CN(C)Cc4cnn(C)c4)n3)CCCC2)cc1	none
Cc1nc2nc(C)c(NS(=O)(=O)c3ccc(Cl)s3)c(=O)n2[nH]1	none (no result: AI-2 QS modul)
COC(=O)C(=Cc1ccc(OCc2ccc([N+](=O)[O-])cc2)c(OC)c1)C(=O)OC	HSF1 activator 278 (no result: ALR H2O2 inh)
S=c1[nH]nc(-c2cc(-c3ccccn3)nc3ccccc23)o1	none
CN1C(=O)C(C)(C)c2cc(S(=O)(=O)N3CCN(c4cccc(Cl)c4)CC3)ccc21	none
Cc1cccc(C(=O)NC2CCN(C(=S)NCc3ccco3)CC2)c1	none
COc1ccc(OC)c(N(CC(=O)Nc2cccc(C(F)(F)F)c2)S(C)(=O)=O)c1	none
COc1ccc(NC(=O)CN(C)C(=O)CSc2ccc3c(c2)OCCO3)cc1	ALR H2O2 inh 98
Cc1cc(=O)n(-c2ccc(O)cc2)[nH]1	ALR H2O2 inh 98.6
COP(=O)(OC)C(Nc1ccc(C)cc1)c1ccc([N+](=O)[O-])cc1 (configuration not stated)	ALR H2O2 inh 83
COc1cc2c(cc1OC)C(c1ccc(O)cc1)NCC2 (configuration not stated)	none (no result: PHOSPHO1 block)
O=C1CNC(=S)N1c1nc(-c2ccccc2)cs1	HSF1 activator 52
COC(=O)c1cn(NC(=O)C2CCC(C)CC2)c(=O)c2ccccc12 (configuration not stated)	HSF1 activator 81
N/C(Cn1cncn1)=N\NC(=O)C(=O)Nc1ccccc1	none
Cc1cc(=O)oc2cc(OCC3CC(c4ccc(Br)cc4)=NO3)ccc12 (configuration not stated)	none (no result: AI-2 QS modul)
CCOC(=O)N1CCN(C(=O)CSCC(=O)Nc2nc(-c3ccc4c(c3)OCO4)cs2)CC1	ALR H2O2 inh 99 (no result: HSF1 inh, HSF1 activator, AI-2 QS modul)
CCn1c(SCC(=O)c2ccccc2)nc2c(c1=O)SC(C)C2 (configuration not stated)	ALR H2O2 inh 99
CCOc1ccc2nc(SCC(=O)c3cccs3)sc2c1	HSF1 activator 61 (no result: ALR H2O2 inh)
COc1ccc(OC)c(S(=O)(=O)Nc2ccccc2O)c1	ALR H2O2 inh 99, HSF1 activator 90 (no result: PHOSPHO1 block)
COc1ccc(N2CCN(C(=O)NCc3ccc(OC)c(OC)c3)CC2)cc1	ALR H2O2 inh 89
O=C(Nc1cccc(F)c1)c1cccnc1N1CCOCC1	ALR H2O2 inh 85.4
